Results published in article PMC12644240 (International Journal of Nanomedicine, 2025).

What was measured:
Aqueous solubility study = assay type: physicochemical; details: bidistilled water, 37 °C, 72 h stirring, n = 3
How it was run: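 Excess drug (raw powder), coarse suspension or nanosuspension stirred in bidistilled water at 37 °C for 72 h. Samples were centrifuged twice at 15,000 rpm for 30 min, and the clear supernatant was diluted. Drug was quantified by HPLC (C18 column; water:ACN:acetic acid […]; 0.7 mL/min; 306 nm) against a linear calibration curve. n = 3, mean ± SD.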

[1] = Dissolution study in PBS pH 7.4 under sink conditions; assay type: physicochemical; details: PBS pH 7.4, 37 °C
How it was run: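 Nanosuspension, coarse suspension or raw powder (1 mg drug each, liquid doses confirmed by HPLC) was added to 100 mL PBS pH 7.4 at 37 °C with magnetic stirring under sink conditions. Samples taken at 1–30 min and 1–8 h were replaced with fresh medium and centrifuged at 15000 rpm for 20 min. Supernatant was assayed by HPLC at 306 nm. At least triplicate, mean ± SD.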

human CRBN = details: cited from earlier work
SALL4 and Aiolos = details: cited from earlier work
embryonic models = details: cited from earlier work
[2] = cited from earlier work; for Dissolution after one minute, coarse suspension / Dissolution after one minute, nanosuspension: 1 min; for Dissolution after one minute, nanosuspension: nanosuspension with Tween 80 as stabilizer
[3] = cited from earlier work

Nc1cccc2c1C(=S)N(C1CCC(=O)NC1=O)C2=O (stereo not shown) [MTPOM, 3-monothiopomalidomide]
Aqueous solubility (Aqueous solubility study): 4.8 ± 0.2 µg/mL
Drug dissolved at first time point (1 minute) ([1]; 1 min): approximately 22%
Drug dissolved at end of test (8 hours) ([1]; 8 h): 44%
Binding to human CRBN (human CRBN): binds to human CRBN
Degradation of neosubstrates SALL4 and Aiolos (SALL4 and Aiolos): without triggering the subsequent degradation
Risk of teratogenicity (embryonic models): significantly attenuated risk of teratogenicity

COc1ccc2c(c1)c(CC(=O)O)c(C)n2C(=O)c1ccc(Cl)cc1 [indomethacin]
Dissolution after one minute, coarse suspension [2]: approximately 20%
Dissolution after 30 minutes, coarse suspension [2]: 40–50%
Dissolution after one minute, nanosuspension [2]: almost complete dissolution

CCC(C)n1ncn(-c2ccc(N3CCN(c4ccc(OCC5COC(Cn6cncn6)(c6ccc(Cl)cc6Cl)O5)cc4)CC3)cc2)c1=O (stereo not shown) [itraconazole]
Dissolution after one minute, coarse suspension [2]: approximately 20%
Dissolution after 30 minutes, coarse suspension [2]: 40–50%
Dissolution after one minute, nanosuspension [2]: almost complete dissolution

CC[C@@H]([C@H](C)O)n1ncn(-c2ccc(N3CCN(c4ccc(OC[C@@H]5CO[C@@](Cn6cncn6)(c6ccc(F)cc6F)C5)cc4)CC3)cc2)c1=O [posaconazole]
Average diameter when nanosized via media milling [3]: 185 nm
